PKA kinase inh: inhibitors of human PKA kinase activity, primary screen, biochemical, ATP-depletion luminescence, Kemptide substrate; cAMP-dependent protein kinase catalytic subunit alpha (Homo sapiens), P17612; PKA Kemptide phosphorylation, Kinase-Glo ATP luminescence; AID 524, 2006; inhibition, % at 6 µM; hit rate 0.1% among 65,000;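 active = inhibition above the screen-wide mean inhibition plus 3 SD, cut at about 21% in these data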
RORA act: activators of orphan receptor RORA, primary screen, cell-based, luminescence; hit rate 1.5% among 65,000; Nuclear receptor ROR-alpha (Homo sapiens), P35398; AID 560, 2006; activation, % at 10 µM; CHO-K1 Gal4-RORA LBD luciferase reporter; percent increase over mock-subtracted basal signal;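 active = activation above the mean of all tested compounds plus 3 SD, cut at about 49% in these data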
Target sequence (P35398 whole entry, looked up, the tested form may be a part): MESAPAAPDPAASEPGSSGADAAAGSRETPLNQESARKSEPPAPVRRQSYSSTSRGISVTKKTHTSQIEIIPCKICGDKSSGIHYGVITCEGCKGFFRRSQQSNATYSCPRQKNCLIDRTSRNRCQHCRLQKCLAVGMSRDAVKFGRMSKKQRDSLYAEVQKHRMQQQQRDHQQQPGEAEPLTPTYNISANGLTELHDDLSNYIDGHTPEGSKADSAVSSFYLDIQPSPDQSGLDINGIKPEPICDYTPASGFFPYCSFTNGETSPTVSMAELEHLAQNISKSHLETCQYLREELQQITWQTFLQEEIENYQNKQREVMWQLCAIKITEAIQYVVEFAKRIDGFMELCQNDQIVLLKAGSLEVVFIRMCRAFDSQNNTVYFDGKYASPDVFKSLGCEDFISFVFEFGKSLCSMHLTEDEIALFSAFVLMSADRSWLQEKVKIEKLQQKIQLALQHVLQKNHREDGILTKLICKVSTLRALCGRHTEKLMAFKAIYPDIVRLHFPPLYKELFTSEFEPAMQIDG
JNK3 blocker: JNK3 kinase activity inhibitors, primary screen, biochemical, human, purified enzyme; Mitogen-activated protein kinase 10 (Homo sapiens), P53779; HTS; inhibition, % at 8 µM; hit rate 0.61% among 60,000; in the data active = inhibition above about 17%
MT1-MMP txn act: MT1-MMP promoter reporter activation – cell-based, luciferase luminescence, primary screen; HT1080 MT1-MMP promoter luciferase reporter, overnight; stronger effect = higher value; activation factor at 10 µM; hit rate 0.16% among 86,000; AID 750, 2007;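 active = activation factor of at least 2 for MT1-MMP transcription at 10 µM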
ROCK2 inh: inhibitors of human ROCK2 kinase, primary screen, biochemical, high-throughput, luminescence; inhibition, % at 6 µM; hit rate 0.35% among 60,000; purified ROCK2, Kinase-Glo ATP depletion luminescence; Rho-associated protein kinase 2 (Homo sapiens), O75116;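 active = inhibition above the screen-wide mean inhibition plus 3 SD, cut at about 18% in these data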
SF1 activator: activators of human SF-1, primary screen, cell-based, CHO-K1, Gal4-SF-1 LBD, luciferase luminescence; Steroidogenic factor 1 (Homo sapiens), Q13285; CHO-K1 Gal4-SF-1 LBD luciferase reporter; % increase over DMSO SF-1-specific signal; AID 522, 2006; activation, % at 10 µM; hit rate 1.9% among 65,000;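 active = activation above the mean activation of all tested compounds plus 3 SD, cut at about 50% in these data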
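Material: Gal4–SF-1 LBD one-hybrid luciferase reporter in CHO-K1 cells | Amount: 4,000 cells per well | Compound dosing: 10 µM single point, 1% DMSO | Schedule: 20 h compound treatment, 37 °C | Measured by: SteadyLite luciferase luminescence | Evaluation: Percent activation versus DMSO | Control set: DMSO-treated SF-1-transfected cells as negative, DMSO-treated mock-transfected cells lacking SF-1 as background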
Hits are given with their value; i = inactive; nt = no result shown. An excerpt weighted towards active compounds, which were near 2.5% of everything screened.

SMILES	PKA kinase inh	RORA act	JNK3 blocker	MT1-MMP txn act	ROCK2 inh	SF1 activator
Nc1nc(CSc2n[nH]c(-c3ccccc3)n2)nc(Nc2ccccc2)n1	i	72	i	i	i	i
Cc1cccc(N2CCN(C(=O)C(C)n3nc(C)n4c(cc5occc54)c3=O)CC2)c1C (stereo not given)	nt	nt	nt	i	nt	nt
O=C(c1cnn(-c2nc3ccccc3s2)c1)c1ccccc1O	i	52	i	i	i	i
O=C(Nc1nnc(C2CCCO2)s1)c1cccs1 (stereo not given)	i	i	i	i	i	i
O=C(Nc1nnc(C(F)(F)F)s1)c1cccnc1	i	66	i	i	i	60
O=C(Nc1ccc2ccccc2c1)c1cnccn1	i	57	i	i	i	i
CCn1cc(CN(C)C(=O)CSc2nc(-c3ccco3)cc(C(F)(F)F)n2)c(C)n1	i	i	i	i	i	i
COC(=O)c1sc2nc(-c3ccco3)ccc2c1N	i	i	i	i	i	66.3
Cn1cc(C(=O)NCCN2CCN(c3ccccc3F)CC2)c2c3ccccc3n(C)c2c1=O	i	i	i	i	i	i
COC(=O)c1ccc(CN2CCN(Cc3ccc(C(=O)OC)o3)CC2)o1	i	i	i	i	i	i
Cc1nnc(C)c2c(C)n(Cc3ccc4c(c3)OCO4)c(C)c12	i	i	i	i	i	i
O=C(Nc1ccncc1)Nc1ccccn1	i	i	nt	i	nt	i
COCCNc1oc(-c2ccc(Cl)cc2)nc1C#N	i	i	i	i	i	i
COc1cccc(C(=O)Nc2cnc(NC(=O)c3ccco3)cc2C)c1	i	i	nt	i	nt	i
CS(=O)(=O)N1CCN(c2ccccc2NC(=O)CSc2ccc(Cl)cc2)CC1	i	i	21	i	i	i
Cc1cccc(-n2ccnc2SCC(=O)Nc2nccs2)c1	i	i	i	i	i	60.2
O=C(CCNS(=O)(=O)c1cccc2nsnc12)N1CC(=O)N(CCc2ccccc2)C(=O)C1	i	i	i	i	i	i
CCOC(=O)N1CCN(C(=O)c2cc3cc(Br)ccc3oc2=O)CC1	i	i	i	i	i	i
CCOC(=O)N1CCC(NC(=O)c2ccc3c(c2)sc2nc(-c4ccccc4)cn23)CC1	i	53	i	nt	i	i
CCSc1nnc(NC(=O)c2cccs2)s1	i	49.9	i	i	i	i
Cc1ccc(NC(=O)Nc2ccc(F)cc2)nc1	i	i	i	i	i	82.9
CCOC(=O)C1CCN(S(=O)(=O)C(F)(F)c2nc3ccccc3s2)CC1	i	71	nt	i	nt	i
CC(Oc1ccc(Cl)cc1Cl)c1nc(-c2ccc(NC(=O)c3ccco3)cc2)no1 (stereo not given)	nt	nt	nt	i	nt	nt
Cc1ccccc1OCc1nc(-c2ccccc2)no1	i	i	i	i	i	71.2
COCCN=C1OC(=O)N2C(=O)C3=C4[C@@H](C[C@H]5C(=O)N(CC(=O)OC)C(=O)[C@H]5[C@H]4[C@@]12Cc1ccccc1)[C@H]1C(=O)N(CC(=O)OC)C(=O)[C@H]1[C@H]3C	nt	nt	nt	i	nt	nt
SMILES	PKA kinase inh	RORA act	JNK3 blocker	MT1-MMP txn act	ROCK2 inh	SF1 activator
Cc1nc(NC(=O)C2CC3CCCC(C2)C3=O)sc1C (stereo not given)	i	62.1	i	i	i	53.7
Nc1c(-c2ccc(Cl)cc2)nnn1-c1ccccc1	i	87	nt	i	nt	61
Cc1cc2ccccc2c(=O)n1CC(=O)NCC(=O)N(C)C1CCCCC1	nt	nt	nt	i	nt	nt
C/C(=N\O)c1ccc2c3ccccc3n(C)c2c1	i	i	i	i	i	54
CC(=O)c1c(C)[nH]c(C(=O)Nc2ccc3c(c2)OCCO3)c1C	i	i	i	i	i	60.9
COc1ccc(-c2nc(-c3ccc(Br)o3)no2)cc1OC	i	60	i	i	i	87
CSc1ccc(-c2nnn(Cc3ccc(Br)cc3)n2)cc1	nt	nt	nt	i	nt	nt
O=C(NCC1CCCO1)c1coc2nc3ccccc3nc12 (stereo not given)	i	i	i	i	i	57
NC(=O)c1sc2nc3c(c(-c4ccco4)c2c1N)CCC3	i	i	i	i	35.1	i
COc1ccc(C)cc1NC(=O)C1CC(=O)OC12CCCCC2 (stereo not given)	i	i	i	nt	i	i
COc1cc(C2NC(=O)NC(C)=C2C(=O)OC2CCCCC2)cc(Br)c1O (stereo not given)	i	i	i	i	i	i
COc1ccc(C(=O)Nc2nc3ccccc3[nH]2)cc1OC	i	i	i	i	i	50.2
CCOC(=O)c1cc2cc(OC)ccc2[nH]1	i	i	i	i	i	73
Cc1ccc(-c2noc(COc3ccccc3C)n2)cc1	i	i	i	i	i	i
CC(=O)c1cccc(NC(=O)NCc2ccccn2)c1	i	i	i	i	i	56.4
COc1ccc(OC)c(C(=O)c2coc3ccc(O)cc23)c1	i	i	18.4	i	i	i
CCSc1nnc(NC(=O)c2cc(C)oc2C)s1	i	59.6	i	i	i	75.7
CCc1ccc(NC(=O)c2ccc3nc(N)sc3c2)cc1	nt	nt	nt	i	nt	nt
COc1ccc(-c2noc(CCC(=O)Nc3cccc(C)c3)n2)cc1	i	i	i	i	i	i
COc1ccc2oc(C(=O)c3ccccc3)c(N)c2c1	nt	nt	nt	2.1	nt	nt
COC(=O)C1=C(C)N(C2CCCC2)C(=O)C1(NC(C)=O)C(F)(F)F (stereo not given)	i	i	i	i	i	i
O=C(Nc1ccc2ccccc2c1)c1cccnc1	i	73	i	i	i	66
Cn1nnnc1SCc1ccc(C(=O)Nc2nccs2)cc1	i	i	19.9	i	i	56.8
Cc1ccccc1C(=O)Nc1ccc(Br)c(C)n1	i	56	i	i	i	i
COC(=O)N1[C@H](C)C=C[C@]1(Cc1ccccc1)C(=O)NCc1ccc(N(C)C)cc1	nt	nt	nt	i	nt	nt
SMILES	PKA kinase inh	RORA act	JNK3 blocker	MT1-MMP txn act	ROCK2 inh	SF1 activator
Cc1nnc(Sc2nc3c(c(=O)[nH]c(=O)n3C)n2Cc2ccccc2Cl)s1	i	i	i	i	i	i
O=C(CSc1nnc(NC(=O)c2ccco2)s1)NC1CCCC1	i	i	i	i	i	i
N#Cc1c(/N=C/c2cccs2)sc2c1CCCCC2	i	i	i	i	25	i
O=C(Nc1cccc(F)c1)Nc1ccccn1	i	61.3	nt	nt	nt	61.6
COC(=O)c1c(-c2ccccc2)csc1NC(=O)c1ccco1	i	96	i	i	i	i
O=P(N[C@@H](c1ccccc1)[C@@H]1C[C@H]1CCO)(c1ccccc1)c1ccccc1	nt	nt	nt	i	nt	nt
COC(=O)c1sc2cnccc2c1N	i	i	i	i	42	i
Cc1ccc(-c2nc(C#N)c(NCCc3ccccn3)o2)cc1	i	61.0	i	i	i	54.4
CCC1(C)Cc2ccccc2C(Nc2c(C)n(C)n(-c3ccccc3)c2=O)=N1 (stereo not given)	nt	nt	nt	i	nt	nt
CC(C)(C)C1CCc2[nH]nc(C(=O)O)c2C1 (stereo not given)	i	i	i	i	i	i
O=C(Nc1ccc2c(c1)oc1ccccc12)c1cccnc1	i	i	i	i	i	55
CC1(C)NC(=O)N(CCCCOc2ccc(Br)cc2Cl)C1=O	nt	nt	nt	i	nt	nt

Screens deposited in PubChem BioAssay by several laboratories.
